The source of these data is ChEMBL document CHEMBL4765291, “Design, synthesis and biological evaluation of novel 3,4-dihydro-2(1H)-quinolinone derivatives as potential chitin synthase inhibitors and antifungal agents” (Eur J Med Chem, 2020).

One assay deals with Candida tropicalis. In words: Inhibition of Candida tropicalis ATCC 750 chitin synthase at 300 ug/ml using UDP-GlcNAc as substrate relative to control. The note with it: dose 300.0 µg/ml. In outline:
(§1)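 Chitin synthase prepared from C. tropicalis ATCC 750 by low- and high-speed centrifugation. DMSO stocks (10 mg/mL) diluted in 50 mM Tris-HCl pH 7.5; test concentrations 300–9.375 µg/mL. Chitin synthesized in WGA-coated wells, bound with WGA-HRP, washed, developed with TMB/H2O2, stopped with 2 M H2SO4, OD read. Duplicate; polyoxin B positive control.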

Assay [1] can be described thus: Inhibition of Candida tropicalis ATCC 750 chitin synthase using UDP-GlcNAc as substrate. Summed up:
as §1

Assay [2] relates to Candida albicans. In words: Antifungal activity against Candida albicans ATCC 90023 incubated for 48 hrs by two-fold broth dilution analysis. It counts as functional. In outline: (§2)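 Stock solutions in DMSO, diluted to 0.25–512 µg/mL; two-fold serial broth dilution in 96-well plates. Fungi grown on modified Sabouraud chloramphenicol agar (1% peptone, 2% glucose, […]). Incubated 48 h at 37 °C, then MIC (µg/mL) recorded. Fluconazole and polyoxin B as positive controls; each group tested in triplicate.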
Background: In broth dilution the organism is exposed to a series of concentrations in liquid medium.

Another assay deals with Cryptococcus neoformans. In words: Antifungal activity against Cryptococcus neoformans ATCC 32719 incubated for 48 hrs by two-fold broth dilution analysis. It counts as functional. In outline:
as §2

For the next assay, the system named is Aspergillus flavus. The experiment in a line: Antifungal activity against Aspergillus flavus ATCC 16870 incubated for 48 hrs by two-fold broth dilution analysis. It counts as functional. Summed up:
as §2

Assay [3] has as its system Staphylococcus aureus. The experiment in a line: Antibacterial activity against methicillin-resistant Staphylococcus aureus N. 315. The assay is classed as functional. Summed up:
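Two-fold serial broth dilution in 96-well plates per national clinical standard; beef extract peptone medium (1% peptone, 0.3% beef extract, 0.5% NaCl, […]). Compounds from DMSO stock diluted to test concentrations; incubation 18–24 h. MIC recorded; each group tested independently in triplicate.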

Assay [4] concerns Candida albicans. In words: Antifungal activity against Candida albicans ATCC 76615 incubated for 48 hrs by two-fold broth dilution analysis. The assay is classed as functional. In outline: as §2
The test system of another assay is Aspergillus fumigatus. The experiment in a line: Antifungal activity against Aspergillus fumigatus GIMCC 3.19 incubated for 48 hrs by two-fold broth dilution analysis. The assay is classed as functional. In outline: as §2
The subject of assay [5] is Staphylococcus aureus. The experiment in a line: Antibacterial activity against Staphylococcus aureus ATCC 25923. The assay is classed as functional. Summed up: (§3)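 Two-fold serial broth dilution in 96-well plates following National Committee standards; compounds tested at different concentrations. Medium: beef extract peptone (1% peptone, 0.3% beef extract, 0.5% NaCl). Incubation 18–24 h. MIC recorded; streptomycin and norfloxacin as control drugs; each group tested in triplicate.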

The next assay concerns Bacillus subtilis. The experiment in a line: Antibacterial activity against Bacillus subtilis ATCC 6633. The assay is classed as functional. In outline: as §3
The next assay relates to Pseudomonas aeruginosa. In words: Antibacterial activity against Pseudomonas aeruginosa ATCC 9027. The assay is classed as functional. Summed up:
as §3

For the next assay, the system named is Proteus vulgaris. In words: Antibacterial activity against Bacillus proteus ATCC 8427. The assay is classed as functional. Summed up: as §3
For a further assay, the system named is Escherichia coli. The experiment in a line: Antibacterial activity against Escherichia coli JM 109.

≈ marks a conversion by molar mass, not a printed value.

The inhibition is how much of the control response was suppressed. Low values mean a weak effect, high ones a strong effect. For orientation: IC50 means the concentration that inhibits the measured activity by half. The MIC is the smallest concentration in the dilution series that meets the test's criterion for growth inhibition. Higher therefore signals a need for much substance. `Cc1ccccc1NC(=O)/C=C/C(=O)NC1Cc2ccccc2NC1=O` (stereo not drawn) registered an inhibition in the assay on Candida tropicalis of 67.3%. Further, the IC50 in assay [1] turned out to be 380 µM. The MIC with Candida albicans [2] was 2 µg/mL (≈ 5.72 µM); in the assay with Cryptococcus neoformans it was 16 µg/mL (≈ 45.8 µM); against Aspergillus flavus it was 4 µg/mL (≈ 11.4 µM); against Staphylococcus aureus [3], 256 µg/mL (≈ 733 µM); in the assay on Candida albicans [4], 1 µg/mL (≈ 2.86 µM); against Aspergillus fumigatus, 4 µg/mL (≈ 11.4 µM). The MIC with Staphylococcus aureus [5] amounted to 128 µg/mL (≈ 366 µM); against Bacillus subtilis, 512 µg/mL (≈ 1470 µM); against Pseudomonas aeruginosa, 512 µg/mL (≈ 1470 µM); in the assay on Proteus vulgaris, 256 µg/mL (≈ 733 µM); in the assay on Escherichia coli it was 256 µg/mL (≈ 733 µM).

`Cc1ccc(NC(=O)/C=C/C(=O)NC2Cc3ccccc3NC2=O)cc1` (stereo not drawn) showed an inhibition with Candida tropicalis of 58.7%. The IC50 in assay [1] is 260 µM. The MIC worked out at 2 µg/mL (≈ 5.72 µM) in the assay with Candida albicans [2]; 16 µg/mL (≈ 45.8 µM) against Cryptococcus neoformans; 4 µg/mL (≈ 11.4 µM) with Aspergillus flavus; 256 µg/mL (≈ 733 µM) against Staphylococcus aureus [3]; 4 µg/mL (≈ 11.4 µM) against Candida albicans [4]; 4 µg/mL (≈ 11.4 µM) against Aspergillus fumigatus. Further, the MIC worked out at 128 µg/mL (≈ 366 µM) with Staphylococcus aureus [5]; 512 µg/mL (≈ 1470 µM) in the assay on Bacillus subtilis; 512 µg/mL (≈ 1470 µM) against Pseudomonas aeruginosa; 256 µg/mL (≈ 733 µM) in the assay with Proteus vulgaris; 256 µg/mL (≈ 733 µM) with Escherichia coli.

`O=C(/C=C/C(=O)NC1Cc2ccccc2NC1=O)Nc1cccc2ccccc12` (stereo not drawn) had an inhibition in the assay with Candida tropicalis of 27.8%. The MIC worked out at 2 µg/mL (≈ 5.19 µM) in the assay with Candida albicans [2]; 4 µg/mL (≈ 10.4 µM) in the assay with Cryptococcus neoformans; 8 µg/mL (≈ 20.8 µM) in the assay with Aspergillus flavus; 256 µg/mL (≈ 664 µM) in the assay with Staphylococcus aureus [3]; 2 µg/mL (≈ 5.19 µM) in the assay with Candida albicans [4]; 4 µg/mL (≈ 10.4 µM) with Aspergillus fumigatus. For the same compound, the MIC came out at 256 µg/mL (≈ 664 µM) against Staphylococcus aureus [5]; 256 µg/mL (≈ 664 µM) with Bacillus subtilis; 256 µg/mL (≈ 664 µM) against Pseudomonas aeruginosa; 256 µg/mL (≈ 664 µM) against Proteus vulgaris; 512 µg/mL (≈ 1330 µM) against Escherichia coli.

As for `CN[C@@H]1[C@H](O[C@H]2[C@H](O[C@H]3[C@H](O)[C@@H](O)[C@H](N=C(N)N)[C@@H](O)[C@@H]3N=C(N)N)O[C@@H](C)[C@]2(O)C=O)O[C@@H](CO)[C@H](O)[C@H]1O` [STREPTOMYCIN], the minimal inhibitory concentration (MIC) amounted to 16 µg/mL (≈ 27.5 µM) in the assay on Staphylococcus aureus [3]; 32 µg/mL (≈ 55 µM) against Staphylococcus aureus [5]; 8 µg/mL (≈ 13.8 µM) in the assay on Bacillus subtilis; 8 µg/mL (≈ 13.8 µM) with Pseudomonas aeruginosa; 16 µg/mL (≈ 27.5 µM) in the assay on Proteus vulgaris; 32 µg/mL (≈ 55 µM) against Escherichia coli.

As to `O=C(/C=C/C(=O)NC1Cc2ccccc2NC1=O)Nc1ccccc1[N+](=O)[O-]` (stereo not drawn), the inhibition with Candida tropicalis turned out to be 53.3%. In assay [1], this compound displayed an IC50 of 320 µM. Besides, the MIC was 2 µg/mL (≈ 5.26 µM) in the assay on Candida albicans [2]; 4 µg/mL (≈ 10.5 µM) in the assay on Cryptococcus neoformans; 4 µg/mL (≈ 10.5 µM) against Aspergillus flavus; 256 µg/mL (≈ 673 µM) against Staphylococcus aureus [3]; 4 µg/mL (≈ 10.5 µM) against Candida albicans [4]; 8 µg/mL (≈ 21 µM) against Aspergillus fumigatus. For the same compound, the MIC against Staphylococcus aureus [5] came to 128 µg/mL (≈ 337 µM); against Bacillus subtilis, 256 µg/mL (≈ 673 µM); against Pseudomonas aeruginosa it was 256 µg/mL (≈ 673 µM); in the assay with Proteus vulgaris, 256 µg/mL (≈ 673 µM); against Escherichia coli, 256 µg/mL (≈ 673 µM).

As to `O=C(/C=C/C(=O)NC1Cc2ccccc2NC1=O)Nc1cccc([N+](=O)[O-])c1` (stereo not drawn), in the assay on Candida tropicalis, the inhibition worked out at 49.3%. In addition, the MIC with Candida albicans [2] stood at 2 µg/mL (≈ 5.26 µM); with Cryptococcus neoformans, 4 µg/mL (≈ 10.5 µM); against Aspergillus flavus, 4 µg/mL (≈ 10.5 µM); with Staphylococcus aureus [3] it was 256 µg/mL (≈ 673 µM); against Candida albicans [4] it was 4 µg/mL (≈ 10.5 µM); in the assay on Aspergillus fumigatus it was 8 µg/mL (≈ 21 µM). Besides, the MIC with Staphylococcus aureus [5] was determined as 128 µg/mL (≈ 337 µM); against Bacillus subtilis, 256 µg/mL (≈ 673 µM); in the assay on Pseudomonas aeruginosa, 512 µg/mL (≈ 1350 µM); in the assay with Proteus vulgaris, 256 µg/mL (≈ 673 µM); against Escherichia coli, 128 µg/mL (≈ 337 µM).

In the assay on Candida tropicalis, `O=C(/C=C/C(=O)NC1Cc2ccccc2NC1=O)Nc1cccc(Br)c1` (stereo not drawn) had an inhibition of 45.2%. Besides, the MIC came to 1 µg/mL (≈ 2.41 µM) in the assay on Candida albicans [2]; 32 µg/mL (≈ 77.2 µM) with Cryptococcus neoformans; 4 µg/mL (≈ 9.66 µM) against Aspergillus flavus; 512 µg/mL (≈ 1240 µM) against Staphylococcus aureus [3]; 2 µg/mL (≈ 4.83 µM) with Candida albicans [4]; 4 µg/mL (≈ 9.66 µM) with Aspergillus fumigatus. In addition, the MIC against Staphylococcus aureus [5] stood at 128 µg/mL (≈ 309 µM); against Bacillus subtilis, 256 µg/mL (≈ 618 µM); against Pseudomonas aeruginosa, 256 µg/mL (≈ 618 µM); in the assay with Proteus vulgaris it was 256 µg/mL (≈ 618 µM); against Escherichia coli, 256 µg/mL (≈ 618 µM).

In the assay with Candida tropicalis, `O=C(/C=C/C(=O)NC1Cc2ccccc2NC1=O)Nc1ccc(Cl)cc1` (stereo not drawn) gave an inhibition of 50.5%. Further, the MIC came out at 2 µg/mL (≈ 5.41 µM) in the assay with Candida albicans [2]; 4 µg/mL (≈ 10.8 µM) against Cryptococcus neoformans; 4 µg/mL (≈ 10.8 µM) against Aspergillus flavus; 512 µg/mL (≈ 1380 µM) against Staphylococcus aureus [3]; 4 µg/mL (≈ 10.8 µM) against Candida albicans [4]; 8 µg/mL (≈ 21.6 µM) with Aspergillus fumigatus. Further, the MIC turned out to be 128 µg/mL (≈ 346 µM) against Staphylococcus aureus [5]; 256 µg/mL (≈ 692 µM) with Bacillus subtilis; 512 µg/mL (≈ 1380 µM) against Pseudomonas aeruginosa; 512 µg/mL (≈ 1380 µM) against Proteus vulgaris; 256 µg/mL (≈ 692 µM) with Escherichia coli.
